The results in this text go back to ChEMBL document CHEMBL1127051, “Vanilloids. 1. Analogs of capsaicin with antinociceptive and antiinflammatory activity” (J Med Chem, 1993).

The species named for series [1] is Mus musculus. Description: Ratio of the number of responders to the number of animals tested; 5/8. It is filed as functional.
For series [2], the system named is Rattus norvegicus. Description: Percentage analgesia by rat hot plate test after oral administration at 300 mg/kg. The series is classed as functional. The procedure, abridged: (§1)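 Rats fasted 18 h, prescreened on a 55 ± 0.5 °C hot plate (latency <12 s, else lowest <30 s) to set the 0 h value. Groups of 8 dosed orally in sesame oil (1 mL/200 g); latency read at 1.5, 3, 5 h (24 h if persisting). %analgesia = [(LT(t) − LT(0))/(60 − LT(0))]×100, taken at the time of maximal latency.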
In general terms: In hot-plate and tail-flick tests a longer latency is read as antinociception.

The subject of series [3] is Mus musculus. Description: Latency time measured by mouse hot plate test after subcutaneous administration at 200 mg/kg. The series is classed as functional. Set-up: unit: s. Summed up:
(§2)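 Male CF-1 mice, 8 per group, given test agent sc in 0.2 mL ethanol/Tween-80/saline (10/10/80); dose 0.68 mmol (200 mg/kg for capsaicin). Placed on copper surface held at 55 ± 0.5 °C. Paw-response latency (s) reported as group mean ± SD; pretest latency ~5 s.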

The test system of series [4] is Mus musculus. Nature of the series: Percentage inhibition in mouse by using Croton oil-inflamed mouse ear test (topical dosing). It is filed as functional. Set-up: concentration or dose not given beside the values. The procedure, abridged: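 Male Cox ICR mice (25–35 g), 10 per group. Left ear given 25 μL of 1% compound in ethanol, repeated ~17 h later; 1 h after that, both ears given 25 μL 2% croton oil. After 4 h, 5 mm ear punches weighed. % inhibition = [(C − T1)/C]×100, using left-minus-right weight differences versus vehicle controls.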

Series [5] is described as follows: Acute toxicity after intraperitoneal dose at 100 mg/kg in mice. Set-up: dose 100 mg/kg, route intraperitoneal. The note with it: mouse, in vivo, ip, read-out: Lethality. It is filed as organism-based. The procedure, abridged: (§3)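 Single intraperitoneal dose at the listed mg/kg; acute toxicity scored as % lethality = number of deaths / number of animals dosed, 7–10 animals per group.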

The species entered for series [6] is Mus musculus. Nature of the series: Ratio of the number of responders to the number of animals tested; 5/5. The series is classed as functional.
Series [7] is described as follows: Acute toxicity after intraperitoneal dose at 50 mg/kg in mice. It is filed as organism-based. Set-up: dose 50 mg/kg, route intraperitoneal. The conditions noted are these: mouse, in vivo, ip, read-out: Lethality. The procedure, abridged:
as §3

Series [8] is described as follows: Acute toxicity after intraperitoneal dose at 400 mg/kg in mice. Set-up: dose 400 mg/kg, route intraperitoneal. It is filed as organism-based. The conditions noted are these: mouse, in vivo, ip, read-out: Lethality. Summed up:
as §3

For series [9], the species on record is Mus musculus. Description: Ratio of the number of responders to the number of animals tested; 7/8. The series is classed as functional.
Series [10] is described as follows: Acute toxicity after intraperitoneal dose at 8 mg/kg in mice. It is filed as organism-based. Set-up: dose 8 mg/kg, route intraperitoneal. The note with it: mouse, in vivo, ip, read-out: Lethality. The procedure, abridged: as §3
For series [11], the species on record is Mus musculus. Description: Ratio of the number of responders to the number of animals tested; 8/8. The series is classed as functional.
Series [12] is described as follows: Acute toxicity after intraperitoneal dose at 33 mg/kg in mice. It is filed as organism-based. Set-up: dose 33 mg/kg, route intraperitoneal. The conditions noted are these: mouse, in vivo, ip, read-out: Lethality. The procedure, abridged: as §3
For series [13], the species on record is Mus musculus. Nature of the series: Ratio of the number of responders to the number of animals tested; 6/7. It is filed as functional. Summed up:
(§4)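 Male CF-1 mice, 8 per group, dosed sc in 0.2 mL ethanol/Tween-80/saline (10/10/80). Latency read on a copper hot plate held at 55 ± 0.5 °C, with a pretest latency of about 5 s; reported as mean latency (s) ± SD. A responder is an animal whose latency exceeds the vehicle-control mean plus 2 SD; response = responders/animals tested.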

In series [14] the test system is Mus musculus. Description: Latency time measured by mouse hot plate test after subcutaneous administration at 40 mg/kg. The series is classed as functional. The procedure, abridged: as §4
Series [15] deals with Mus musculus. Nature of the series: Latency time measured by mouse hot plate test after subcutaneous administration at 200 mg/kg in experiment 3. The series is classed as functional. Summed up: as §2
In series [16] the test system is Rattus norvegicus. Nature of the series: Percentage analgesia by using rat hot plate test after oral administration at 300 mg/kg. The series is classed as functional. The procedure, abridged:
as §1

Series [17] relates to Mus musculus. Description: Latency time measured by mouse hot plate test after subcutaneous at 200 mg/kg in experiment 2. It is filed as functional. The procedure, abridged: as §2
A short description of series [18]: Acute toxicity after intraperitoneal dose at 4 mg/kg in mice. It is filed as organism-based. The note with it: mouse, in vivo, ip, read-out: Lethality. Set-up: dose 4 mg/kg, route intraperitoneal. Summed up:
as §3

The subject of series [19] is Mus musculus. Description: Latency time measured by mouse hot plate test after subcutaneous administration at 200 mg/kg in experiment 1. The series is classed as functional. Summed up:
as §2

By Inhibition is commonly meant the percentage by which the read-out fell short of the control.

A value given as a limit tells only on which side of the number the result lay.

Consider `C=CCCCCCCCCNC(=O)Cc1ccc(O)c(OC)c1`, for which, in series [1], the Response came to 5. This compound also had an Analgesia in [2] of 29%. In series [3], this compound returned a Latency of 32.4. The Inhibition in [4] was found to be 98.9%. Moreover, the mortality in [5] was 90%.
As to `CCCCCCCCCC(=O)NCc1ccc(O)c(OC)c1`, the Response in [6] turned out to be 5. For the same compound, the Latency in series [3] is given as greater than 43. This compound also returned an Inhibition in series [4] of 71.4%. The mortality in [7] was determined as 80%.
Regarding `CCCCCCC/C=C\CCCCCCCCC(=O)NCc1ccc(O)c(OC)c1`, in [8], the mortality is 30%. Moreover, the Analgesia in series [2] came out at 69%. The Response in series [9] was 7. Also, in [3], the Latency is listed as greater than 38.5. The compound further yielded an Inhibition in series [4] of 81.7%.
With `CCCCCCCCC(=O)NCc1ccc(O)c(OC)c1` [NONIVAMIDE], the mortality in series [10] is 50%. The Response in series [11] was found to be 8. In series [2], this compound showed an Analgesia of 17%. This compound also returned a Latency in series [3] greater than 31.2. In series [4], this compound had an Inhibition of 72.3%.
`C=CCCCCCCCCC(=O)NCc1ccc(O)c(OC)c1` came in with an Analgesia in series [2] of 8%. Also, the Latency in series [3] worked out at 55.5. Further, in series [12], the mortality worked out at 50%. Also, the Inhibition in series [4] came out at 65.7%.
In the case of `COc1cc(CNC(=O)CCCC/C=C\C(C)C)ccc1O` [ZUCAPSAICIN], in series [13], the Response is 6. The same compound returned an Analgesia in series [2] of 0%. Further, the Latency in series [14] is greater than 39.9. For the same compound, the Inhibition in [4] is 79.5%.
For `CCCCCCCCNC(=O)Cc1ccc(O)c(OC)c1`, the Latency was 32.3 in series [15], greater than 60 in series [17] and 58.7 in series [19]. The Analgesia in [16] is on record as 7%. In addition, the mortality in [18] turned out to be 50%. In [4], this compound registered an Inhibition of 89.1%.
